In ChEMBL document CHEMBL3352444, “Bioactive spirobisnaphthalenes from the endophytic fungus Berkleasmium sp” (J Nat Prod, 2014):
Values after ≈ are worked out from the molar mass of the structure shown.

Tests used:
[1] = test system: Agrobacterium tumefaciens; test: Antibacterial activity against Agrobacterium tumefaciens No.8 ATCC 11158 by modified broth dilution method; assay type: functional
How it was run: (§1)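 MIC read in 96-well plates by a modified broth dilution test; streptomycin sulfate as positive control.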

[2] = test system: Pyricularia oryzae; test: Antifungal activity against Magnaporthe oryzae assessed as inhibition of spore germination incubated for 8 hrs; assay type: functional, organism-based
[3] = Cytotoxicity against human Bel7402 cells by MTT assay; conditions: Bel-7402
[4] = test system: A549; test: Cytotoxicity against human A549 cells by MTT assay; assay type: functional, cell-based
[5] = test system: Bacillus subtilis; test: Antibacterial activity against Bacillus subtilis ATCC 11562 by modified broth dilution method; assay type: functional; how it was run: as §1
[6] = test system: Staphylococcus haemolyticus; test: Antibacterial activity against Staphylococcus haemolyticus ATCC 29970 by modified broth dilution method; assay type: functional; how it was run: as §1
[7] = test system: A2780; test: Cytotoxicity against human A2780 cells by MTT assay
[8] = Cytotoxicity against human BGC823 cells by MTT assay; conditions: BGC-823
[9] = test system: Xanthomonas vesicatoria; test: Antibacterial activity against Xanthomonas vesicatoria ATCC 11633 by modified broth dilution method; assay type: functional; how it was run: as §1
[10] = test system: Ralstonia solanacearum; test: Antibacterial activity against Ralstonia solanacearum ATCC 11696 by modified broth dilution method; assay type: functional
[11] = test system: Pseudomonas; test: Antibacterial activity against Pseudomonas lachrymans ATCC 11921 by modified broth dilution method; assay type: functional; how it was run: as §1
[12] = Cytotoxicity against human HCT8 cells by MTT assay; conditions: HCT-8

| SMILES | MIC [1] [µg/mL] | IC50 [2] [µg/mL] | IC50 [3] [µM] | IC50 [4] [µM] | MIC [5] [µg/mL] | MIC [6] [µg/mL] | IC50 [7] [µM] | IC50 [8] [µM] | MIC [9] [µg/mL] | MIC [10] [µg/mL] | MIC [11] [µg/mL] | IC50 [12] [µM] |
| --- | --- | --- | --- | --- | --- | --- | --- | --- | --- | --- | --- | --- |
| Oc1cccc2c1[C@@H](O)[C@H]1O[C@H]1C21Oc2cccc3cccc(c23)O1 | 37.5 (≈ 112 µM) | 32.3 (≈ 96.6 µM) | > 10 | > 10 | 25 (≈ 74.8 µM) | 25 (≈ 74.8 µM) | > 10 | > 10 | 37.5 (≈ 112 µM) | 37.5 (≈ 112 µM) | 37.5 (≈ 112 µM) | > 10 |
| O=C1C=C[C@H](O)[C@@]23O[C@@]12C1(Oc2cccc4cccc(c24)O1)[C@H](O)[C@@H](O)[C@@H]3O | 200 (≈ 520 µM) | > 200 | > 10 | > 10 | 200 (≈ 520 µM) | 200 (≈ 520 µM) | > 10 | > 10 | 150 (≈ 390 µM) | 200 (≈ 520 µM) | 150 (≈ 390 µM) | > 10 |
| O=C1C[C@@H](O)[C@H](O)[C@@]23O[C@@]12C1(Oc2cccc4cccc(c24)O1)[C@@H]1O[C@@H]1[C@@H]3O | 75 (≈ 195 µM) | > 200 | 3.3 | 3.2 | 75 (≈ 195 µM) | 75 (≈ 195 µM) | 5.8 | 3.3 | 75 (≈ 195 µM) | 75 (≈ 195 µM) | 75 (≈ 195 µM) | 1.7 |
| CO[C@@H]1CC(=O)[C@]23O[C@]2([C@@H](O)[C@H]2O[C@H]2C32Oc3cccc4cccc(c34)O2)[C@H]1O | 50 (≈ 126 µM) | > 200 | 6.4 | 8.7 | 37.5 (≈ 94.1 µM) | 50 (≈ 126 µM) | > 10 | > 10 | 37.5 (≈ 94.1 µM) | 37.5 (≈ 94.1 µM) | 37.5 (≈ 94.1 µM) | > 10 |
| Oc1ccc(O)c2c1[C@@H](O)[C@H]1O[C@H]1C21Oc2cccc3cccc(c23)O1 | 250 (≈ 714 µM) | 76.7 (≈ 219 µM) | > 10 | > 10 | 100 (≈ 285 µM) | 250 (≈ 714 µM) | > 10 | > 10 | 200 (≈ 571 µM) | 250 (≈ 714 µM) | 200 (≈ 571 µM) | > 10 |
| O=C1C[C@@H](O)C2(Oc3cccc4cccc(c34)O2)c2c(O)ccc(O)c21 | 37.5 (≈ 107 µM) | 64.8 (≈ 185 µM) | > 10 | > 10 | 37.5 (≈ 107 µM) | 50 (≈ 143 µM) | > 10 | > 10 | 50 (≈ 143 µM) | 37.5 (≈ 107 µM) | 37.5 (≈ 107 µM) | > 10 |
| Oc1ccc(O)c2c1C=C[C@@H](O)C21Oc2cccc3cccc(c23)O1 | 37.5 (≈ 112 µM) | 35.9 (≈ 107 µM) | > 10 | > 10 | 50 (≈ 150 µM) | 37.5 (≈ 112 µM) | > 10 | > 10 | 37.5 (≈ 112 µM) | 37.5 (≈ 112 µM) | 25 (≈ 74.8 µM) | > 10 |
| O=C1C(Cl)=CC2(Oc3cccc4cccc(c34)O2)[C@]23O[C@]12[C@H](O)CCC3=O | 25 (≈ 65 µM) | 9.1 (≈ 23.7 µM) | 2.5 | 1.6 | 50 (≈ 130 µM) | 25 (≈ 65 µM) | 1.3 | 2.6 | 25 (≈ 65 µM) | 25 (≈ 65 µM) | 25 (≈ 65 µM) | 4.2 |
| O=C1CC[C@@H](O)[C@@]23O[C@@]12C1(Oc2cccc4cccc(c24)O1)[C@H](O)[C@@H](O)[C@@H]3O | > 250 | > 200 | > 10 | > 10 | > 250 | > 250 | > 10 | > 10 | > 250 | > 250 | > 250 | > 10 |
| O[C@@H]1[C@@H](O)C2(Oc3cccc4cccc(c34)O2)[C@@]23O[C@@]2([C@@H](O)C=C[C@H]3O)[C@H]1O | > 250 | > 200 | > 10 | > 10 | > 250 | > 250 | > 10 | > 10 | > 250 | > 250 | > 250 | > 10 |
